Data set [1] deals with Rattus norvegicus. In words: The compound was tested for anticonvulsant activity against Maximal Electroshock-Induced Seizures(MES) in intraperitoneal administration. It is filed as functional. Particulars: ip. The method, boiled down: (§1)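 Male Wistar rats (Charles River), maximal electroshock seizure test. Compounds given as solutions or fine dispersions in water or 0.5% methylcellulose; poorly soluble samples micronized. Initial screen at 25 mg/kg ip. ED50 is the dose protecting 50% against hind-limb extensor component, calculated by Miller–Tainter method. Either four doses with at least 12 animals each (with standard error), or three doses with six animals each.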
A general note: Protection in the maximal electroshock model is a classic sign of anticonvulsant action.

In data set [2] the test system is Rattus norvegicus. In words: The compound was tested for anticonvulsant activity against Maximal Electroshock-Induced Seizures(MES) in Wistar male rat, after peroral administration. To be noted: po. It is filed as functional. The essentials:
as §1

Data set [3] in a line: Lipophilicity was measured. It is filed as physicochemical. Particulars: octanol/water.
Data set [4] can be described thus: Dissociation constant was measured. It is filed as physicochemical.

Consider 14 molecules from ChEMBL document CHEMBL1128552, “8-Amino-3-benzyl-1,2,4-triazolo[4,3-a]pyrazines. Synthesis and anticonvulsant activity” (J Med Chem, 1995).

In the case of `Nc1nccn2c(Cc3ccccc3F)nnc12`, the median effective dose (ED50) with Rattus norvegicus [1] was 9 mg/kg; with Rattus norvegicus [2] it was 8 mg/kg.
Regarding `CNc1nccn2c(Cc3cccc(F)c3)nnc12`, the values for the ED50 in the data set on Rattus norvegicus [1] and in the data set with Rattus norvegicus [2] were 4 mg/kg and 20 mg/kg, respectively.
In the case of `CNc1nccn2c(Cc3ccccc3F)nnc12`, the logP in data set [3] amounted to 1.56. The same molecule showed a pKa in data set [4] of 4.02. The ED50 is 5 mg/kg with Rattus norvegicus [1] and 2.6 mg/kg in the data set with Rattus norvegicus [2].
In the data set on Rattus norvegicus [1], `Nc1nccn2c(Cc3ccc(F)cc3)nnc12` had an ED50 of more than 25 mg/kg.
In the data set on Rattus norvegicus [1], `CNc1nccn2c(Cc3ccc(F)cc3)nnc12` registered an ED50 of 25 mg/kg.
In the case of `CNc1nccn2c(Cc3c(F)cccc3F)nnc12`, the values for the ED50 in the data set with Rattus norvegicus [1] and in the data set on Rattus norvegicus [2] were 2 mg/kg and 3 mg/kg, respectively.
For `Nc1nccn2c(Cc3c(F)cccc3F)nnc12`, the ED50 with Rattus norvegicus [1] worked out at 4 mg/kg; in the data set with Rattus norvegicus [2], 7 mg/kg.
Take `Nc1nccn2c(Cc3cc(F)ccc3F)nnc12`: the ED50 with Rattus norvegicus [1] turned out to be 7 mg/kg; in the data set with Rattus norvegicus [2] it was 20 mg/kg.
`CNc1nccn2c(Cc3cc(F)ccc3F)nnc12`: the ED50 was 4 mg/kg in the data set on Rattus norvegicus [1] and 10 mg/kg in the data set with Rattus norvegicus [2].
In the data set on Rattus norvegicus [1], `Nc1nccn2c(Cc3cccc(F)c3)nnc12` returned a 50% effective dose (ED50) of more than 25 mg/kg.
In the case of `CNc1nccn2c(Cc3ccccc3)nnc12`, the median effective dose (ED50) in the data set with Rattus norvegicus [1] turned out to be 6 mg/kg; in the data set with Rattus norvegicus [2], 16 mg/kg.
Regarding `Nc1ncnc2c1ncn2Cc1ccccc1F`, the results for the ED50 in the data set on Rattus norvegicus [1] and with Rattus norvegicus [2] were 4.5 mg/kg and 12 mg/kg, respectively.
`CNc1ncnc2c1ncn2Cc1ccccc1F` [BW-A78U] came in with a logP in data set [3] of 1.86. Besides, the pKa in data set [4] came out at 3.88. For the same molecule, the ED50 with Rattus norvegicus [1] is 1.7 mg/kg; in the data set with Rattus norvegicus [2] it was 2.5 mg/kg.
With `O=C1NC(=O)C(c2ccccc2)(c2ccccc2)N1` [PHENYTOIN], the ED50 is 10 mg/kg with Rattus norvegicus [1] and 20 mg/kg with Rattus norvegicus [2].

Broadly, the ED50 is the dose that gives a 50% effect, or the effect in half of the subjects. For orientation: logP means a log measure of how a compound divides between an organic and an aqueous phase. A low value points to lower lipophilicity. By pKa is commonly meant the pH at which an ionisable group is half protonated. Read a high pKa as a group that holds its proton tightly.
